Source: ChEMBL document CHEMBL1148848, “Discovery and preliminary evaluation of 5-(4-phenylbenzyl)oxazole-4-carboxamides as prostacyclin receptor antagonists” (Bioorg Med Chem Lett, 2007)
pIC50: −log10 of the molar value.

Legend:
Prostacyclin receptor [1] = target: T1, Prostacyclin receptor (Homo sapiens, UniProt P43119); assay: Antagonist activity at human IP receptor in HEL 92.1.7 cells assessed as inhibition of iloprost-induced cAMP production; format: functional, cell-based
How it was run: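 HEL 92.1.7 cells cultured in RPMI with 10% FBS, 10 mM Hepes, 1 mM sodium pyruvate, penicillin/streptomycin. 5000 cells preincubated 15 min at 37 °C with compound in 5 mM Hepes, 0.05% BSA buffer. Stimulated with 0.01 μM iloprost for 15 min at 37 °C. cAMP read by LANCE TR-FRET kit. Data normalized to max/min controls; IC50 from curve fit.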

Prostacyclin receptor [2] = target: T1, Prostacyclin receptor; assay: Displacement of [3H]iloprost from IP receptor in human platelet membrane; format: cell membranes
How it was run: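 Filter binding with 0.01 μM [3H]-iloprost and 50 μg human platelet membranes. Incubated 1 h at room temperature in 20 mM Hepes, 5 mM MgCl2, pH 7.4, with or without compound. Compound serially diluted in DMSO, final DMSO 1–10%. Filtered, washed twice with PBS, counted by scintillation.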

[3] = target: Prostaglandin E2 receptor EP4 subtype (Homo sapiens, UniProt P35408); assay: Inhibition of human recombinant EP4 receptor expressed in 293EBNA cells; format: cell-based
[4] = target: Prostaglandin E2 receptor EP2 subtype (Homo sapiens, UniProt P43116); assay: Inhibition of human recombinant EP2 receptor expressed in 293EBNA cells; format: cell-based
[5] = Metabolic stability in human liver microsomes after 30 mins; format: ADME, Microsome; conditions: read-out: Stability
How it was run: (§1)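 Human or rat liver microsomes, […], incubated 30 min with compound; percent parent remaining.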

Cytochrome P450 3A4 = Cytochrome P450 3A4 (Homo sapiens, UniProt P08684); assay: Inhibition of CYP3A4; format: ADME
[6] = Metabolic stability in rat liver microsome after 30 mins; format: ADME; conditions: liver microsomes, read-out: Stability; how it was run: as §1
Cytochrome P450 2C19 = Cytochrome P450 2C19 (Homo sapiens, UniProt P33261); assay: Inhibition of CYP2C19; format: ADME
Cytochrome P450 2D6 = Cytochrome P450 2D6 (Homo sapiens, UniProt P10635); assay: Inhibition of CYP2D6; format: ADME
Cytochrome P450 2C9 = Cytochrome P450 2C9 (Homo sapiens, UniProt P11712); assay: Inhibition of CYP2C9; format: ADME
hERG (KCNH2) = hERG (KCNH2) (Homo sapiens, UniProt Q12809); assay: Inhibition of hERG at 20 uM by rubidium efflux assay; format: toxicity
Cytochrome P450 1A2 = target: T2, Cytochrome P450 1A2 (Homo sapiens, UniProt P05177); assay: Inhibition of CYP1A2; format: ADME
T2 sequence (P05177 whole entry): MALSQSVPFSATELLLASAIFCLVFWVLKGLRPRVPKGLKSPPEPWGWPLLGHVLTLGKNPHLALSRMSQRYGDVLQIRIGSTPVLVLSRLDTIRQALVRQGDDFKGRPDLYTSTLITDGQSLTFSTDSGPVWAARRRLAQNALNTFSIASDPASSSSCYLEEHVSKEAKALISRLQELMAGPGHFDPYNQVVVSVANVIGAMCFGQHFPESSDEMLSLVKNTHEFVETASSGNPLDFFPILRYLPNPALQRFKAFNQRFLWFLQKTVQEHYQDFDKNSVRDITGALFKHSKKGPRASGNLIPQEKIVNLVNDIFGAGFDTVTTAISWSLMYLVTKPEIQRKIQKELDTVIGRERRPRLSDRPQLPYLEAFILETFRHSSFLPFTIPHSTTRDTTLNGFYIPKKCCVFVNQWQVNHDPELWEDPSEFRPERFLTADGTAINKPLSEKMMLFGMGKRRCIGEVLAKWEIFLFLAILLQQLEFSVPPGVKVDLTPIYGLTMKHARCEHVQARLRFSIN

[7] = Apparent permeability across Caco-2 cells; format: ADME, cell-based; conditions: human

T1 sequence (P43119 whole entry): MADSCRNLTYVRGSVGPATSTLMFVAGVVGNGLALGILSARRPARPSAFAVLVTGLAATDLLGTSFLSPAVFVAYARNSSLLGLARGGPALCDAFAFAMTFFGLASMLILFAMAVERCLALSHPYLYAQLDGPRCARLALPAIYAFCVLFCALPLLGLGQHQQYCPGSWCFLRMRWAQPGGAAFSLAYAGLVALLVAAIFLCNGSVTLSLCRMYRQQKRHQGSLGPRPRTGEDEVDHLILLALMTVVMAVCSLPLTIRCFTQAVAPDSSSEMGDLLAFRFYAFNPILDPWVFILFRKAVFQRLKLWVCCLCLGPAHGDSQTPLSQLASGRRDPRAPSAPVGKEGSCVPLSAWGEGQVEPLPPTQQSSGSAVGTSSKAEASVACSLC
Sequence of Cytochrome P450 3A4 (P08684 whole entry): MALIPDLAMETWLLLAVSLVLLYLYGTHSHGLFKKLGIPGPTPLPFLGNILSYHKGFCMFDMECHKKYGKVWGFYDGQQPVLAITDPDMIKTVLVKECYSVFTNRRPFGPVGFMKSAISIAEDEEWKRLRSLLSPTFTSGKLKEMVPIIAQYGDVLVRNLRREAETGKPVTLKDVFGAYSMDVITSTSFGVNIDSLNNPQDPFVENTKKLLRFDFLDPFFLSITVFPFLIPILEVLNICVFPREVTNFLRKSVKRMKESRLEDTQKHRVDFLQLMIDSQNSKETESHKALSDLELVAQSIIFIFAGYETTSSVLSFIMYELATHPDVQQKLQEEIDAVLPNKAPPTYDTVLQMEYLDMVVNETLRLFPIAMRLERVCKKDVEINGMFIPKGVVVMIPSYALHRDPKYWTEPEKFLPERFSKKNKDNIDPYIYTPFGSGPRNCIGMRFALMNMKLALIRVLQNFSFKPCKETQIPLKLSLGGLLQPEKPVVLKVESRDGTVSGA
Sequence of Prostaglandin E2 receptor EP4 subtype (P35408 whole entry): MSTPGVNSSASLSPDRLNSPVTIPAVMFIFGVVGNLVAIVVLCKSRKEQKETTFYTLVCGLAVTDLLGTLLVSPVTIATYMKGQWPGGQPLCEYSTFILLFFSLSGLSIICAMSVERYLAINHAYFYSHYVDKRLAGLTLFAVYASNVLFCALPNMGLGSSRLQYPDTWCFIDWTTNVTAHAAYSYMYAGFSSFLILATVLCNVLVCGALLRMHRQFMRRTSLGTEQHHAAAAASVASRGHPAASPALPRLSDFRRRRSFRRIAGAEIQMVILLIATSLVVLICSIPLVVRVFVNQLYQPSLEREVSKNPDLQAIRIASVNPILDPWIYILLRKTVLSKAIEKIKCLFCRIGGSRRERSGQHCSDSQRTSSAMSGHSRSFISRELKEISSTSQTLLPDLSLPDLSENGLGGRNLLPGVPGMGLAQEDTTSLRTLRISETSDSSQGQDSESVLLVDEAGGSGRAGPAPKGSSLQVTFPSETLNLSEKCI
Sequence of Prostaglandin E2 receptor EP2 subtype (P43116 whole entry): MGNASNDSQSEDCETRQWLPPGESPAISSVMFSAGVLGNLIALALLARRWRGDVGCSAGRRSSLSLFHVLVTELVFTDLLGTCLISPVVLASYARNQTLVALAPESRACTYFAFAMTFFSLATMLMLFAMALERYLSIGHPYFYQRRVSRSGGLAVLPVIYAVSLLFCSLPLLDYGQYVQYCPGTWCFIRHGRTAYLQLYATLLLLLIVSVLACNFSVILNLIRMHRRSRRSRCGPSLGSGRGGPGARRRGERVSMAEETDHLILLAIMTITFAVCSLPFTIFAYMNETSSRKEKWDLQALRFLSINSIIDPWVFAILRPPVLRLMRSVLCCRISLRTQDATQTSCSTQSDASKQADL
Sequence of Cytochrome P450 2C19 (P33261 whole entry): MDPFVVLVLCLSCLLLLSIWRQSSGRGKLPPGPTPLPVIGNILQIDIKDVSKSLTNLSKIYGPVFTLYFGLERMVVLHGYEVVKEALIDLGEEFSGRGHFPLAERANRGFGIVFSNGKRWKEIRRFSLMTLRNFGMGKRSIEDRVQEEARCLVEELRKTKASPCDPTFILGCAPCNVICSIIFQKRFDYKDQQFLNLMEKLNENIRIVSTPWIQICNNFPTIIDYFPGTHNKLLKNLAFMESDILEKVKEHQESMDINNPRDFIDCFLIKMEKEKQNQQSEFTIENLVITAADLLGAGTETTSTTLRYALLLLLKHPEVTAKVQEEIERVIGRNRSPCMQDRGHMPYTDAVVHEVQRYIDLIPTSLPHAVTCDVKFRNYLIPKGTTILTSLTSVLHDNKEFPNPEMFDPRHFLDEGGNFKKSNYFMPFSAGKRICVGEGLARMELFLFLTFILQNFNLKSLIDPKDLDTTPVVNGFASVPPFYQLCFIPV
Sequence of Cytochrome P450 2D6 (P10635 whole entry): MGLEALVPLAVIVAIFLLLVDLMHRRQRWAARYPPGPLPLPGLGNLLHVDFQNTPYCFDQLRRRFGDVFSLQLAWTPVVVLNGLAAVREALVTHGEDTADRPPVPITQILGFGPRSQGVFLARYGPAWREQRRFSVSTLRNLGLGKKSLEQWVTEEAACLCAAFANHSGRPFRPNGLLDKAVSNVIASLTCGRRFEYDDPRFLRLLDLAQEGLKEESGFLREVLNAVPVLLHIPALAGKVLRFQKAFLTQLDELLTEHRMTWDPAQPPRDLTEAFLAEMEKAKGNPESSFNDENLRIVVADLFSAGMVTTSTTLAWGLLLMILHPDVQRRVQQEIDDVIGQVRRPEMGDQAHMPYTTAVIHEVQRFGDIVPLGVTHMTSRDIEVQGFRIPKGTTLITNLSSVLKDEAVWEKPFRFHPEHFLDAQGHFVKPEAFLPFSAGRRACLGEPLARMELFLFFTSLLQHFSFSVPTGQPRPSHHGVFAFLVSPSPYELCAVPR
Sequence of hERG (KCNH2) (Q12809 whole entry): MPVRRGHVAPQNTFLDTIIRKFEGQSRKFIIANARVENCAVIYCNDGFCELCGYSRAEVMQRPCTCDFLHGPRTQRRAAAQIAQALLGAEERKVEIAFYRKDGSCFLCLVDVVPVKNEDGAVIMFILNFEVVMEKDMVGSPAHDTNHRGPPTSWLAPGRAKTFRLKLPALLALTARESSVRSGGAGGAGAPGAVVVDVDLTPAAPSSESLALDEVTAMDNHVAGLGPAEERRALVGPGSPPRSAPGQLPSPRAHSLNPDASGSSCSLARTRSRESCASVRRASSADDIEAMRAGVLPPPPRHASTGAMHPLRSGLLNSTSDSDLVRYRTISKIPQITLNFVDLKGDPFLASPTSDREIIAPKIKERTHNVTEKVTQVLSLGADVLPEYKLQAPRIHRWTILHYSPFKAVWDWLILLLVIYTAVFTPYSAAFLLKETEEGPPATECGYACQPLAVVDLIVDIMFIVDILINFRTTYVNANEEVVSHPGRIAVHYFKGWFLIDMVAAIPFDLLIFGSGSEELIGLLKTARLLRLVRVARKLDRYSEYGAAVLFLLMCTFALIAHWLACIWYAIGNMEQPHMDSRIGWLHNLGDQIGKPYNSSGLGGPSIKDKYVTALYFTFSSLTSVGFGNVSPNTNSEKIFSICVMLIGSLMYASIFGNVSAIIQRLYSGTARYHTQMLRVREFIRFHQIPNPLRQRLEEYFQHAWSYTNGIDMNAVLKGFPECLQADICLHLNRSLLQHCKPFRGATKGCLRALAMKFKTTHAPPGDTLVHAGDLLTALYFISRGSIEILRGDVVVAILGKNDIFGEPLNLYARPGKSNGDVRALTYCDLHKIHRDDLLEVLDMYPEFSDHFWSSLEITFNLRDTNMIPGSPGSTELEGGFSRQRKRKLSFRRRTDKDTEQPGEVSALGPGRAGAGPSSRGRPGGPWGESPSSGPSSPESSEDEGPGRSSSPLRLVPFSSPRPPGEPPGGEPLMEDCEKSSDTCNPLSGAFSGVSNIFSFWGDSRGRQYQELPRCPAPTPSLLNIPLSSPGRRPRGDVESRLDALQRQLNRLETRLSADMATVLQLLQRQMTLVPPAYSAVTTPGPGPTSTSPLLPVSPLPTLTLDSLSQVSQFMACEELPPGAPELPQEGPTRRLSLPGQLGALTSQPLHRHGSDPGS
Sequence of Cytochrome P450 2C9 (P11712 whole entry): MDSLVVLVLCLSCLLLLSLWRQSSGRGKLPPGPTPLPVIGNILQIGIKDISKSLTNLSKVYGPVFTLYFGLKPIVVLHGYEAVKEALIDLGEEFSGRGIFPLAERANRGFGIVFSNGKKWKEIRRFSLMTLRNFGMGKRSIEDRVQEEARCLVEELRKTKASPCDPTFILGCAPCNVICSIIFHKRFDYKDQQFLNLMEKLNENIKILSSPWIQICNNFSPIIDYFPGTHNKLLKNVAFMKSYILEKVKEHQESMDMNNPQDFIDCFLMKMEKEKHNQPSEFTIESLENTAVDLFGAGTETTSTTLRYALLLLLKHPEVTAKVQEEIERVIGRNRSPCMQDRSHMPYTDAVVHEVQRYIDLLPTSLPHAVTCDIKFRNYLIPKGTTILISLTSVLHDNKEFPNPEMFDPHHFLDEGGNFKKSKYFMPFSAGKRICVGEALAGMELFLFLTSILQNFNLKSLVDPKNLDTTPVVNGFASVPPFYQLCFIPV

Row | Compound | pIC50 (Prostacyclin receptor [1]) | pIC50 (Prostacyclin receptor [2]) | other results
1 | CC(=O)Nc1cccc(-c2ccc(Cc3ocnc3C(=O)N[C@H](Cc3ccccc3)C(=O)O)cc2)c1 | 6.08 | 5.38 | –
2 | CC(=O)Nc1cccc(-c2ccc(Cc3ocnc3C(=O)NCCN(C)C)cc2)c1 | 5.48 | 4.47 | –
3 | CC(=O)Nc1cccc(-c2ccc(Cc3ocnc3C(=O)NCCc3cccnc3)cc2)c1 | 6.13 | 5.31 | –
4 | CC(=O)Nc1cccc(-c2ccc(Cc3ocnc3C(=O)Nc3ccccc3)cc2)c1 | 6.08 | 5.46 | –
5 | CC(=O)Nc1cccc(-c2ccc(Cc3ocnc3C(=O)N(C)C)cc2)c1 | 5.45 | 4.91 | –
6 | CC(=O)Nc1cccc(-c2ccc(Cc3ocnc3C(=O)NCCc3ccccn3)cc2)c1 | 6.00 | 5.12 | –
7 | CC(=O)Nc1cccc(-c2ccc(Cc3ocnc3C(=O)N(C)CCc3ccccc3)cc2)c1 | 5.67 | 5.15 | –
8 | CC(=O)Nc1cccc(-c2ccc(Cc3ocnc3C(=O)NCCc3ccncc3)cc2)c1 | 6.32 | 5.33 | –
9 | CNC(=O)c1ncoc1Cc1ccc(-c2cccc(NC(C)=O)c2)cc1 | 5.48 | 4.91 | –

These reach a higher pIC50 (Prostacyclin receptor [2]). Values come first.

Row | pIC50 (Prostacyclin receptor [1]) | pIC50 (Prostacyclin receptor [2]) | Compound | other results
10 | 6.56 | 5.91 | CC(=O)Nc1cccc(-c2ccc(Cc3ocnc3C(=O)NC(C)c3ccccc3)cc2)c1 (racemic) | –
11 | 6.53 | 6.04 | CC(=O)Nc1cccc(-c2ccc(Cc3ocnc3C(=O)NC[C@@H](C)c3ccccc3)cc2)c1 | –
12 | 6.86 | 6.14 | CC(=O)Nc1cccc(-c2ccc(Cc3ocnc3C(=O)NCCc3ccccc3)cc2)c1 | –
13 | 7.18 | 6.25 | CC(=O)Nc1cccc(-c2ccc(Cc3ocnc3C(=O)NCc3ccccc3)cc2)c1 | remaining at 0.5 h [5]: 63%; remaining at 0.5 h [6]: 33%
14 | 7.80 | 6.32 | CC(=O)Nc1cccc(-c2ccc(Cc3ocnc3C(=O)N[C@@H](Cc3ccccc3)C(=O)O)cc2)c1 | pIC50 [3]: 4.62; pIC50 [4]: 4.49; remaining at 0.5 h [5]: 100%; pIC50 (Cytochrome P450 3A4): < 4.70; remaining at 0.5 h [6]: 91%; pIC50 (Cytochrome P450 2C19): < 4.70; pIC50 (Cytochrome P450 2D6): < 4.70; pIC50 (Cytochrome P450 2C9): 5.29; inhibition at 20 µM (hERG (KCNH2)): 5%; pIC50 (Cytochrome P450 1A2): < 4.70; Papp [7]: 5.5 ×10⁻⁶ cm/s
15 | 6.45 | 6.48 | CC(=O)Nc1cccc(-c2ccc(Cc3ocnc3C(=O)N[C@H]3C[C@@H]3c3ccccc3)cc2)c1 | –
16 | – | 7.11 | CC(=O)Nc1cccc(-c2ccc(Cc3ocnc3C(=O)NCC(C)c3ccccc3)cc2)c1 (racemic) | –
17 | 7.29 | 7.28 | CC(=O)Nc1cccc(-c2ccc(Cc3ocnc3C(=O)NC[C@H](C)c3ccccc3)cc2)c1 | remaining at 0.5 h [5]: 12%; remaining at 0.5 h [6]: 11%
